Consider 16 molecules from ChEMBL document CHEMBL1152695, “Development of 3-substituted-1H-indole derivatives as NR2B/NMDA receptor antagonists” (Bioorg Med Chem, 2009).

Usually ED50 stands for the dose at which the effect has come halfway, by size or by number of responders. Usually pIC50 stands for the negative decadic logarithm of the IC50, by convention in mol/L. The pKi is the Ki on a negative log10 scale, so that one unit is a factor of ten.

pIC50, pKi: −log10 of the molar value.

Test [1] has as its system Mus musculus. The test can be described thus: Anticonvulsant activity in ip dosed DBA/2 mouse assessed as inhibition of auditory stimulation-induced tonic seizures administered 30 mins before auditory stimulation. In kind it is functional. As to conditions: DBA/2, ip. An outline of the steps: (§1)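 DBA/2 mice (8–12 g, 22–25 days old), either sex, groups of 10. Given ip in 50% DMSO/50% saline at 0.1 mL/10 g, 30 min before testing. After 60 s habituation under a dome, sound (12–16 kHz, 109 dB) applied for 60 s or until tonic extension. Latency and incidence of each seizure phase scored.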

Test [2] relates to Mus musculus. Put plainly: Anticonvulsant activity in ip dosed DBA/2 mouse assessed as inhibition of auditory stimulation-induced clonic seizures administered 30 mins before auditory stimulation. In kind it is functional. Particulars: DBA/2, ip. An outline of the steps:
as §1

Test [3] concerns the target Glutamate receptor ionotropic, NMDA 2B (Rattus norvegicus) (UniProt Q00960). The test can be described thus: Displacement of [3H]ifenprodil from NMDA NR2B receptor in Wistar rat cerebral cortex membrane at 10 uM. Format: tissue-based. In general terms: Loss of bound radioactivity is the signal in a displacement assay; it reports binding, not function.
The target is the same in test [4]. The test can be described thus: Antagonist activity at NMDA NR2B receptor in Wistar rat CA1 pyramidal neurons assessed as reduction of NMDA-induced inward currents at 1 uM at holding potential of -60 mV by patch-clamp technique. In kind it is functional, cell-based. Set-up: scale not given: the % may be the effect or the level left. Particulars: Pyramidal neuron. An outline of the steps:
(§2)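 Rat hippocampal slices; whole-cell currents recorded from single CA1 pyramidal neurons held at -60 mV. Inward current evoked by NMDA (50 µM, 5 s) plus glycine (0.5 µM). Compound bath-perfused at 1, 10 or 100 µM for 5 min. Amplitude taken as peak minus baseline, from at least three consecutive responses in control and in compound. Sets compared by unpaired t-test; percent reduction reported as mean ± SEM.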
For orientation: The patch-clamp technique gives a direct electrical read-out from membranes.

Test [5] has the same target. The test can be described thus: Antagonist activity at NMDA NR2B receptor in Wistar rat CA1 pyramidal neurons assessed as inhibition of NMDA-induced inward currents at holding potential of -60 mV by patch-clamp technique. Format: functional, cell-based. As to conditions: Pyramidal neuron. An outline of the steps: as §2
Test [6] shares this target. The test can be described thus: Antagonist activity at NMDA NR2B receptor in Wistar rat CA1 pyramidal neurons assessed as reduction of NMDA-induced inward currents at 100 uM at holding potential of -60 mV by patch-clamp technique. Set-up: scale not given: the % may be the effect or the level left. Particulars: Pyramidal neuron. In kind it is functional, cell-based. An outline of the steps:
as §2

Test [7] shares this target. Put plainly: Antagonist activity at NMDA NR2B receptor in Wistar rat CA1 pyramidal neurons assessed as reduction of NMDA-induced inward currents at 10 uM at holding potential of -60 mV by patch-clamp technique. Format: functional, cell-based. Set-up: scale not given: the % may be the effect or the level left. Particulars: Pyramidal neuron. An outline of the steps:
as §2

In test [8] the target is Glutamate receptor ionotropic, NMDA 2B (Rattus norvegicus, UniProt Q00960). The test can be described thus: Displacement of [3H]ifenprodil from NMDA NR2B receptor in Wistar rat cerebral cortex membrane. In kind it is tissue-based.
Sequence of Glutamate receptor ionotropic, NMDA 2B (Q00960 whole entry): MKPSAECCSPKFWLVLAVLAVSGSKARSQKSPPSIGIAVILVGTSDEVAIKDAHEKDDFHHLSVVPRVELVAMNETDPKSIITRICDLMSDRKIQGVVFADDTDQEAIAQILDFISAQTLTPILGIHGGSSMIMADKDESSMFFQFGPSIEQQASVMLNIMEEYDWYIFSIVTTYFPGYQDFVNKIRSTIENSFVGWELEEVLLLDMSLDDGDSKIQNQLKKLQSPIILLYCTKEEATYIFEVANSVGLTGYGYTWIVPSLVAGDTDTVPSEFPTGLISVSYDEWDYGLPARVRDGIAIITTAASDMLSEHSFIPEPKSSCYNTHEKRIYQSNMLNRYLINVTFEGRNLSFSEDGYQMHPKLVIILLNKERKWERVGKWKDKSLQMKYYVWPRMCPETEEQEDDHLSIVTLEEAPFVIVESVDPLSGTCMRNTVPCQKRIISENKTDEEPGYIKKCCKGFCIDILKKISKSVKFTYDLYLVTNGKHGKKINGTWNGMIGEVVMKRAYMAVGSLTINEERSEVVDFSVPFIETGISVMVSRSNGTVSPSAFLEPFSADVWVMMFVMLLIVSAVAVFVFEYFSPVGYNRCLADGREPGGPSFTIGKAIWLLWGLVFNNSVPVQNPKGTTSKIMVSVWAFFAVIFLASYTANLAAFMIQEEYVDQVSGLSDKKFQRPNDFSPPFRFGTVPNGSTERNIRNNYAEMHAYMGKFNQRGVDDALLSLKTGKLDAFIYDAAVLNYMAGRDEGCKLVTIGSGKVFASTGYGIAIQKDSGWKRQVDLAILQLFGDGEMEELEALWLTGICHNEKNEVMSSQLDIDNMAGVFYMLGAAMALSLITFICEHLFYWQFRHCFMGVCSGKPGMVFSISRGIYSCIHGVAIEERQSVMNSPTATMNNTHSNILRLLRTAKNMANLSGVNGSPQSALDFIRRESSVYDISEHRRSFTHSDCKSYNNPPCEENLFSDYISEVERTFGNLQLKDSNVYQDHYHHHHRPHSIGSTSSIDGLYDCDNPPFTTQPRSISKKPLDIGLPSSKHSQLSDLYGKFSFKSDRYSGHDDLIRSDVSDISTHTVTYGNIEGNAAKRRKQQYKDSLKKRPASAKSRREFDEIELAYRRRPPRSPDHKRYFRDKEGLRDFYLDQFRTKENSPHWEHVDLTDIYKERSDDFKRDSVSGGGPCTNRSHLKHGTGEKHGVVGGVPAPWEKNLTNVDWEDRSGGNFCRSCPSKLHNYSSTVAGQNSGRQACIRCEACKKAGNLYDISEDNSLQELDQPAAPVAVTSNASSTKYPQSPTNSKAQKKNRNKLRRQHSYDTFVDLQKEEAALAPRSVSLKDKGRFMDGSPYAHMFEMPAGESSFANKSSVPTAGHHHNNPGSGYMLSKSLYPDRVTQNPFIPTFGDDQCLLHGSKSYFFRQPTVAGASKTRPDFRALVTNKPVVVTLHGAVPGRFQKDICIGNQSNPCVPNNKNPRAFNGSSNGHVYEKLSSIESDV

Sequence of Glutamate receptor ionotropic, NMDA 2B (Rattus norvegicus) (Q00960 27-1482 limits assumed): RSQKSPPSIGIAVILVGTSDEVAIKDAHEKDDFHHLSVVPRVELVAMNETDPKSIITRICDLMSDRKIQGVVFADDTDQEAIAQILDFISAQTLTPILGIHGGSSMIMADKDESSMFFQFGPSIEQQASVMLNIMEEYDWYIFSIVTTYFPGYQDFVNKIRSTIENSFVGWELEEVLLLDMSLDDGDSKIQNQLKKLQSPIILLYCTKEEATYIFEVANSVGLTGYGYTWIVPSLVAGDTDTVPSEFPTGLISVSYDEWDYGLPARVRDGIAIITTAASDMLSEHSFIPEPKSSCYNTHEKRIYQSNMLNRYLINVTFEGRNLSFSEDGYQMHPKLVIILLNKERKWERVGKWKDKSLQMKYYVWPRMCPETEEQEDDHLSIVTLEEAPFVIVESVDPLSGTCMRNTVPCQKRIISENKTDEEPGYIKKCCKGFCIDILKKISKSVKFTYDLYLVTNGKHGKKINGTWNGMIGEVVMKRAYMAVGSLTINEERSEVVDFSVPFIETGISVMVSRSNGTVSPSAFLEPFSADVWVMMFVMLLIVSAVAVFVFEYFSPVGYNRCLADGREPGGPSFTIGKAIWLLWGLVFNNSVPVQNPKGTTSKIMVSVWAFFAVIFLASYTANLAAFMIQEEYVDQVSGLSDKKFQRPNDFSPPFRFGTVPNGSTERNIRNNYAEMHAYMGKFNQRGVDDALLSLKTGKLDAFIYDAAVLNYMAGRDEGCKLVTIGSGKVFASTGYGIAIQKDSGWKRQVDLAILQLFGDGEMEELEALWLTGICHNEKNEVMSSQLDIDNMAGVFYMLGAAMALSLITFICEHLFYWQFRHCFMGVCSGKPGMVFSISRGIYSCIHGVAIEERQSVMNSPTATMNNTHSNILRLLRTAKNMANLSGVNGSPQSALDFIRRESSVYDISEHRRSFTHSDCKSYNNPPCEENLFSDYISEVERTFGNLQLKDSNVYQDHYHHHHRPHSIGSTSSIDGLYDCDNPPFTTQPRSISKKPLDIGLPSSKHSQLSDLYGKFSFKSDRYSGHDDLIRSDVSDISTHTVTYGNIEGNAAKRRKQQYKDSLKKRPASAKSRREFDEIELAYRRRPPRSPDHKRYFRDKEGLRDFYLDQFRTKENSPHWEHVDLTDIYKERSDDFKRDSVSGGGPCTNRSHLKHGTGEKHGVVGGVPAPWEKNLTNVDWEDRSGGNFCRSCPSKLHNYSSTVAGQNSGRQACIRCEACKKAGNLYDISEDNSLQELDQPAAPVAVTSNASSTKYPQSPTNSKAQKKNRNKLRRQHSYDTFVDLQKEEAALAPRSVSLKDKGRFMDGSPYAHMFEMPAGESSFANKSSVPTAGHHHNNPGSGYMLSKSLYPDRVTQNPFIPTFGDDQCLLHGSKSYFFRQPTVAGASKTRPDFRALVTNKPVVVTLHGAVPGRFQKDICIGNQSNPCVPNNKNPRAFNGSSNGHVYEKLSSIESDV

With `O=C(CN1CCC(Cc2ccccc2)CC1)c1c[nH]c2ccc(Br)cc12`, the figures for the ED50 in the test on Mus musculus [1] and with Mus musculus [2] were 49.7 µmol/kg and 84.9 µmol/kg, respectively.

Regarding `O=C(CN1CCN(Cc2ccccc2)CC1)c1c[nH]c2ccccc12`, the ED50 in the test with Mus musculus [1] and in the test with Mus musculus [2] was greater than 100 µmol/kg throughout.

As for `O=C(C(=O)N1CCC(Cc2ccccc2)CC1)c1c[nH]c2ccccc12`, the ED50 came to 0.95 µmol/kg in the test with Mus musculus [1] and 22.4 µmol/kg in the test on Mus musculus [2]. Moreover, the Activity in test [3] turned out to be 36%.

Regarding `O=C(CN1CCC(Cc2ccccc2)CC1)c1c[nH]c2ncccc12`, the results for the median effective dose (ED50) with Mus musculus [1] and with Mus musculus [2] were 32.5 µmol/kg and 88.5 µmol/kg, respectively.

In the case of `COc1ccc2[nH]cc(CC(=O)N3CCC(Cc4ccccc4)CC3)c2c1`, the median effective dose (ED50) with Mus musculus [1] turned out to be 34.4 µmol/kg; in the test with Mus musculus [2], 89 µmol/kg.

With `O=C(C(=O)N1CCC(Cc2ccccc2)CC1)c1c[nH]c2ccc(Br)cc12`, the results for the ED50 with Mus musculus [1] and in the test with Mus musculus [2] were 47.9 µmol/kg and greater than 100 µmol/kg, respectively.

`COc1ccc2[nH]cc(C(=O)C(=O)N3CCC(Cc4ccccc4)CC3)c2c1`: the ED50 in the test with Mus musculus [1] is 78.8 µmol/kg; in the test with Mus musculus [2], greater than 100 µmol/kg.

Consider `O=C(CN1CCC(Cc2ccccc2)CC1)c1c[nH]c2ccc(O)cc12`, for which the ED50 with Mus musculus [1] came out at 6.48 µmol/kg; with Mus musculus [2], 11.5 µmol/kg. The Activity in test [4] was 23%; in test [5] it was “Dose-dependent effect”; in test [6] it was 75%; in test [7], 52%; in test [3], 92%. Moreover, the pIC50 in test [8] was 7.60. In test [8], this molecule gave a pKi of 7.64.

In the case of `O=C(C(=O)N1CCC(Cc2ccccc2)CC1)c1c[nH]c2ccc(O)cc12`, the ED50 with Mus musculus [1] and with Mus musculus [2] was greater than 100 µmol/kg throughout. In test [8], the pIC50 is 5.58. Further, the Activity in test [3] was 77%.

Regarding `C[C@@H](CN1CCC(Cc2ccccc2)CC1)[C@@H](O)c1ccc(O)cc1`, the values for the ED50 in the test on Mus musculus [1] and in the test with Mus musculus [2] were 10.6 µmol/kg and 40 µmol/kg, respectively.

For `O=C(CCc1c[nH]c2ccccc12)N1CCC(Cc2ccccc2)CC1`, the values for the ED50 in the test with Mus musculus [1] and in the test with Mus musculus [2] were 57.6 µmol/kg and greater than 100 µmol/kg, respectively.

Turning to `COc1ccc2[nH]cc(C(=O)CN3CCC(Cc4ccccc4)CC3)c2c1`, the ED50 with Mus musculus [1] stood at 36.5 µmol/kg; in the test on Mus musculus [2], 59.9 µmol/kg.

With `O=C(Cc1c[nH]c2ccc(O)cc12)N1CCC(Cc2ccccc2)CC1`, the figures for the ED50 in the test on Mus musculus [1] and in the test with Mus musculus [2] were 13.9 µmol/kg and 45.6 µmol/kg, respectively.

In the case of `O=C(CN1CCC(Cc2ccccc2)CC1)c1c[nH]c2ccccc12`, the ED50 worked out at 8.71 µmol/kg in the test on Mus musculus [1] and 22.4 µmol/kg in the test with Mus musculus [2]. Moreover, the negative logarithm of the IC50 (pIC50) in test [8] was 6.11. Besides, the Activity in test [3] came to 89%.

As for `O=C(Cc1c[nH]c2ccc(Br)cc12)N1CCC(Cc2ccccc2)CC1`, the ED50 in the test on Mus musculus [1] was determined as 5.42 µmol/kg; in the test with Mus musculus [2], 27.3 µmol/kg.

Consider `O=C(Cc1c[nH]c2ccccc12)N1CCC(Cc2ccccc2)CC1`, for which the 50% effective dose (ED50) was 39.2 µmol/kg in the test with Mus musculus [1] and 70.3 µmol/kg in the test on Mus musculus [2].
